Results on 19 molecules are retold here after ChEMBL document CHEMBL1154788, “Synthesis and antibacterial activity of some novel bis-1,2,4-triazolo[3,4-b]-1,3,4-thiadiazoles and bis-4-thiazolidinone derivatives from terephthalic dihydrazide” (2009).

Test [1] has as its system Bacillus cereus. Put plainly: Antibacterial activity against Bacillus cereus ATTC 10702 at 1 mg/ml after 24 hrs by well-diffusion method. The format is functional. The note with it: ATTC 10702, 24 h, read-out: DIZ. The gist of the method: (§1)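 Agar well diffusion. About 1 cm3 of a 24 h infusion-broth culture (10^6 cfu cm-3) was mixed in plates with 15 cm3 molten nutrient agar held at 45°C. Once the agar set, 6 mm wells were punched and filled with compound solution (1 mg ml-1 in DMSO). Plates were incubated 24 h at 37°C, and the inhibition-zone diameter was measured. Ciprofloxacin and sulphamethoxazole were the standards.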
(In general: Agar diffusion results depend on both activity and mobility in agar.)

The test system of test [2] is Escherichia coli. Kind of test: Antibacterial activity against Escherichia coli ATTC 25922 at 1 mg/ml after 24 hrs by well-diffusion method. The format is functional. The note with it: ATTC 25922, 24 h, read-out: DIZ. The gist of the method: as §1
Test [3] has as its system Salmonella typhimurium. Put plainly: Antibacterial activity against Salmonella Typhimurium ATTC 23564 at 1 mg/ml after 24 hrs by well-diffusion method. Particulars: Salmonella enterica, ATTC 23564, 24 h; read-out: DIZ. The format is functional, Salmonella enterica subsp. enterica serovar Typhimurium.
For test [4], the system named is Klebsiella pneumoniae. Put plainly: Antibacterial activity against Klebsiella pneumoniae ATCC 10031 at 1 mg/ml after 24 hrs by well-diffusion method. The format is functional. Particulars: ATCC 10031, 24 h, read-out: DIZ.

Turning to `O=C(N/N=C/c1ccccc1)c1ccc(C(=O)N/N=C/c2ccccc2)cc1`, the zone of inhibition at 1000 µg/mL amounted to 4 mm in test [1], 6 mm in test [2], 4 mm in test [3] and 5 mm in test [4].
Turning to `O=C(NN1C(=O)CSC1c1ccccc1)c1ccc(C(=O)NN2C(=O)CSC2c2ccccc2)cc1` (stereo not given), the zone of inhibition at 1000 µg/mL in test [1] was found to be 8 mm; in test [2], 8 mm; in test [3], 7 mm; in test [4], 6 mm.
As to `c1ccc(-c2nnc(-c3ccc(-c4nnc(-c5ccccc5)o4)cc3)o2)cc1`, the zone of inhibition at 1000 µg/mL in test [1] stood at 8 mm; in test [2] it was 8 mm; in test [3], 7 mm; in test [4], 7 mm.
Turning to `COc1ccc(/C=N/NC(=O)c2ccc(C(=O)N/N=C/c3ccc(OC)cc3)cc2)cc1`, the zone of inhibition at 1000 µg/mL was 6 mm in test [1], 6 mm in test [2], 4 mm in test [3] and 6 mm in test [4].
For `O=[N+]([O-])c1ccc(-c2nn3c(-c4ccc(-c5nnc6sc(-c7ccc([N+](=O)[O-])cc7)nn56)cc4)nnc3s2)cc1`, the zone of inhibition at 1000 µg/mL in test [1], in test [2], in test [3] and in test [4] was 5 mm throughout.
On to `O=C(N/N=C/c1ccccc1Br)c1ccc(C(=O)N/N=C/c2ccccc2Br)cc1`, for which the zone of inhibition at 1000 µg/mL in test [1] was determined as 5 mm; in test [2] it was 6 mm; in test [3], 6 mm; in test [4], 5 mm.
As for `O=C(N/N=C/c1ccccc1Cl)c1ccc(C(=O)N/N=C/c2ccccc2Cl)cc1`, the zone of inhibition at 1000 µg/mL in test [1] worked out at 8 mm; in test [2] it was 5 mm; in test [3] it was 7 mm; in test [4], 6 mm.
Turning to `O=C(NN1C(=O)CSC1c1ccccc1Br)c1ccc(C(=O)NN2C(=O)CSC2c2ccccc2Br)cc1` (stereo not given), the zone of inhibition at 1000 µg/mL in test [1] is 7 mm; in test [2], 7 mm; in test [3], 6 mm; in test [4] it was 7 mm.
Turning to `Clc1ccc(-c2nnc(-c3ccc(-c4nnc(-c5ccc(Cl)cc5)o4)cc3)o2)cc1`, the zone of inhibition at 1000 µg/mL in test [1] stood at 8 mm; in test [2], 8 mm; in test [3], 6 mm; in test [4], 4 mm.
On to `O=C(N/N=C/c1ccc(O)cc1)c1ccc(C(=O)N/N=C/c2ccc(O)cc2)cc1`, for which the zone of inhibition at 1000 µg/mL in test [1] stood at 6 mm; in test [2], 5 mm; in test [3], 5 mm; in test [4], 5 mm.
As to `Nn1c(S)nnc1-c1ccc(-c2nnc(S)n2N)cc1`, the zone of inhibition at 1000 µg/mL in test [1] is 5 mm; in test [2], 7 mm; in test [3], 6 mm; in test [4], 6 mm.
As to `Clc1ccccc1-c1nn2c(-c3ccc(-c4nnc5sc(-c6ccccc6Cl)nn45)cc3)nnc2s1`, the zone of inhibition at 1000 µg/mL was 7 mm in test [1], 6 mm in test [2], 6 mm in test [3] and 6 mm in test [4].
In the case of `Oc1ccc(-c2nnc(-c3ccc(-c4nnc(-c5ccc(O)cc5)o4)cc3)o2)cc1`, the zone of inhibition at 1000 µg/mL in test [1] amounted to 5 mm; in test [2], 6 mm; in test [3], 4 mm; in test [4], 6 mm.
Turning to `COc1ccc(-c2nnc(-c3ccc(-c4nnc(-c5ccc(OC)cc5)o4)cc3)o2)cc1`, the zone of inhibition at 1000 µg/mL in test [1] was found to be 6 mm; in test [2], 7 mm; in test [3], 4 mm; in test [4], 5 mm.
For `O=C(NN1C(=O)CSC1c1ccccc1Cl)c1ccc(C(=O)NN2C(=O)CSC2c2ccccc2Cl)cc1` (stereo not given) the same measures were 6 mm, 7 mm, 6 mm and 6 mm.
For `Nc1ccc(-c2nnc(-c3ccc(-c4nnc(-c5ccc(N)cc5)o4)cc3)o2)cc1` the same measures were 6 mm, 6 mm, 5 mm and 5 mm.
For `O=[N+]([O-])c1ccc(-c2nnc(-c3ccc(-c4nnc(-c5ccc([N+](=O)[O-])cc5)o4)cc3)o2)cc1`, in that order: 9 mm, 9 mm, 8 mm and 8 mm.
Turning to `O=C(O)c1cn(C2CC2)c2cc(N3CCNCC3)c(F)cc2c1=O` [CIPROFLOXACIN], the zone of inhibition at 1000 µg/mL in test [1] came to 18 mm; in test [3], 23 mm; in test [4], 21 mm.
In the case of `Cc1cc(NS(=O)(=O)c2ccc(N)cc2)no1` [SULFAMETHOXAZOLE], the zone of inhibition at 1000 µg/mL was found to be 10 mm in test [1], 12 mm in test [2], 11 mm in test [3] and 10 mm in test [4].
